What was measured:
Type in all cases: functional
SF-539 = experiment: Cytotoxicity against human SF539 cells assessed as cell growth at 10 uM; conditions: read-out: Activity
How it was run: (§1)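 NCI-60 screen: cells grown in RPMI 1640 with 5% FBS and 2 mM L-glutamine, plated at 5000–40,000 cells/well according to doubling time, and preincubated 24 h at 37 °C, 5% CO2. The single 10 µM dose (DMSO stock) was added, then incubated 48 h. Cells were TCA-fixed and stained with 0.4% SRB, read at 515 nm, and growth % calculated against time-zero and control plates.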

SNB-19 = experiment: Cytotoxicity against human SNB19 cells assessed as cell growth at 10 uM; conditions: read-out: Activity; how it was run: as §1
SNB-75 = experiment: Cytotoxicity against human SNB75 cells assessed as cell growth at 10 uM; conditions: read-out: Activity; how it was run: as §1
U-251 = experiment: Cytotoxicity against human U251 cells assessed as cell growth at 10 uM; conditions: read-out: Activity; how it was run: as §1
LOX IMVI = experiment: Cytotoxicity against human LOXIMVI cells assessed as cell growth at 10 uM; conditions: read-out: Activity; how it was run: as §1
Malme-3M = experiment: Cytotoxicity against human MALME-3M cells assessed as cell growth at 10 uM; conditions: read-out: Activity; how it was run: as §1
M14 = experiment: Cytotoxicity against human M14 cells assessed as cell growth at 10 uM; conditions: read-out: Activity; how it was run: as §1
MDA-MB-435 = experiment: Cytotoxicity against human MDA-MB-435 cells assessed as cell growth at 10 uM; conditions: read-out: Activity; how it was run: as §1
SK-MEL-2 = experiment: Cytotoxicity against human SK-MEL-2 cells assessed as cell growth at 10 uM; conditions: read-out: Activity; how it was run: as §1
SK-MEL-28 = experiment: Cytotoxicity against human SK-MEL-28 cells assessed as cell growth at 10 uM; conditions: read-out: Activity; how it was run: as §1
SK-MEL-5 = experiment: Cytotoxicity against human SK-MEL-5 cells assessed as cell growth at 10 uM; conditions: read-out: Activity; how it was run: as §1
UACC-257 = experiment: Cytotoxicity against human UACC257 cells assessed as cell growth at 10 uM; conditions: read-out: Activity; how it was run: as §1
UACC-62 = experiment: Cytotoxicity against human UACC62 cells assessed as cell growth at 10 uM; conditions: read-out: Activity; how it was run: as §1
IGROV-1 = experiment: Cytotoxicity against human IGROV1 cells assessed as cell growth at 10 uM; conditions: read-out: Activity
How it was run: (§2)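 Single-dose NCI-60 screen at 10 µM. Cells were grown in RPMI 1640 with 5% FBS and 2 mM L-glutamine, then treated for 48 h at 37 °C. Protein was measured by SRB staining with absorbance at 515 nm. Percentage growth was recorded, and inhibition percentage was calculated as 100 minus growth percentage.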

OVCAR-3 = experiment: Cytotoxicity against human OVCAR-3 cells assessed as cell growth at 10 uM; conditions: read-out: Activity; how it was run: as §1
OVCAR-4 = experiment: Cytotoxicity against human OVCAR4 cells assessed as cell growth at 10 uM; conditions: read-out: Activity; how it was run: as §1
OVCAR-5 = experiment: Cytotoxicity against human OVCAR5 cells assessed as cell growth at 10 uM; conditions: read-out: Activity; how it was run: as §1
OVCAR-8 = experiment: Cytotoxicity against human OVCAR8 cells assessed as cell growth at 10 uM; conditions: read-out: Activity; how it was run: as §1
NCI/ADR-RES = experiment: Cytotoxicity against human NCI/ADR-RES cells assessed as cell growth at 10 uM; conditions: read-out: Activity; how it was run: as §1
SK-OV-3 = experiment: Cytotoxicity against human SKOV3 cells assessed as cell growth at 10 uM; conditions: read-out: Activity; how it was run: as §1
786-0 = experiment: Cytotoxicity against human 786-0 cells assessed as cell growth at 10 uM; conditions: read-out: Activity; how it was run: as §2
A498 = experiment: Cytotoxicity against human A498 cells assessed as cell growth at 10 uM; conditions: read-out: Activity; how it was run: as §2
ACHN = experiment: Cytotoxicity against human ACHN cells assessed as cell growth at 10 uM; conditions: read-out: Activity; how it was run: as §2
CAKI-1 = experiment: Cytotoxicity against human Caki1 cells assessed as cell growth at 10 uM; conditions: read-out: Activity; how it was run: as §2
RXF 393 = experiment: Cytotoxicity against human RXF393 cells assessed as cell growth at 10 uM; conditions: read-out: Activity; how it was run: as §1
SN12C = experiment: Cytotoxicity against human SN12C cells assessed as cell growth at 10 uM; conditions: read-out: Activity; how it was run: as §1
TK-10 = experiment: Cytotoxicity against human TK10 cells assessed as cell growth at 10 uM; conditions: read-out: Activity; how it was run: as §1
UO-31 = experiment: Cytotoxicity against human UO31 cells assessed as cell growth at 10 uM; conditions: read-out: Activity; how it was run: as §1
PC-3 = experiment: Cytotoxicity against human PC3 cells assessed as cell growth at 10 uM; conditions: read-out: Activity; how it was run: as §1
DU-145 = experiment: Cytotoxicity against human DU145 cells assessed as cell growth at 10 uM; conditions: read-out: Activity; how it was run: as §2
MCF7 = experiment: Cytotoxicity against human MCF7 cells assessed as cell growth at 10 uM; conditions: read-out: Activity; how it was run: as §1
MDA-MB-231 = experiment: Cytotoxicity against human MDA-MB-231 cells assessed as cell growth at 10 uM; conditions: read-out: Activity; how it was run: as §1
[1] = Cytotoxicity against human Hs 578T cells assessed as cell growth at 10 uM; conditions: read-out: Activity; how it was run: as §2
BT-549 = experiment: Cytotoxicity against human BT549 cells assessed as cell growth at 10 uM; conditions: read-out: Activity; how it was run: as §2
T47D = experiment: Cytotoxicity against human T47D cells assessed as cell growth at 10 uM; conditions: read-out: Activity; how it was run: as §1
MDA-MB-468 = experiment: Cytotoxicity against human MDA-MB-468 cells assessed as cell growth at 10 uM; conditions: read-out: Activity; how it was run: as §1
[2] = Growth inhibition of human NCI60 cells at 10 uM after 48 hrs by sulforhodamine B assay relative to control; conditions: NCI60, 48 h, read-out: GI
How it was run: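 Single-dose NCI screen at 10 µM across the 60-line panel, 48 h exposure at 37 °C after a 24 h preincubation. Adherent cells were fixed with cold TCA and stained with 0.4% SRB, and absorbance was read at 515 nm. Inhibition % was taken as 100 minus growth %, and the mean across all lines was reported.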

CCRF-CEM = experiment: Cytotoxicity against human CCRF-CEM cells assessed as cell growth at 10 uM; conditions: read-out: Activity; how it was run: as §2
HL-60(TB) = experiment: Cytotoxicity against human HL-60(TB) cells assessed as cell growth at 10 uM; conditions: read-out: Activity
How it was run: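 NCI 60-cell panel screen at a single concentration of 10 µM. Cells are grown in RPMI 1640 with 5% FBS and 2 mM L-glutamine and read by SRB protein staining at 515 nm. Percent growth is measured relative to time-zero and untreated controls; inhibition % is 100 minus growth %.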

K562 = experiment: Cytotoxicity against human K562 cells assessed as cell growth at 10 uM; conditions: read-out: Activity; how it was run: as §2
MOLT-4 = experiment: Cytotoxicity against human MOLT4 cells assessed as cell growth at 10 uM; conditions: read-out: Activity; how it was run: as §1
[3] = Cytotoxicity against human […] cells assessed as cell growth at 10 uM; conditions: read-out: Activity; how it was run: as §1
SR = experiment: Cytotoxicity against human SR cells assessed as cell growth at 10 uM; conditions: read-out: Activity; how it was run: as §1
A549 = experiment: Cytotoxicity against human A549 cells assessed as cell growth at 10 uM; conditions: read-out: Activity; how it was run: as §2
EKVX = experiment: Cytotoxicity against human EKVX cells assessed as cell growth at 10 uM; conditions: read-out: Activity; how it was run: as §2
HOP-62 = experiment: Cytotoxicity against human HOP62 cells assessed as cell growth at 10 uM; conditions: read-out: Activity; how it was run: as §2
HOP-92 = experiment: Cytotoxicity against human HOP92 cells assessed as cell growth at 10 uM; conditions: read-out: Activity; how it was run: as §2
NCI-H226 = experiment: Cytotoxicity against human NCI-H226 cells assessed as cell growth at 10 uM; conditions: read-out: Activity; how it was run: as §1
NCI-H23 = experiment: Cytotoxicity against human NCI-H23 cells assessed as cell growth at 10 uM; conditions: read-out: Activity; how it was run: as §1
NCI-H322M = experiment: Cytotoxicity against human NCI-H322M cells assessed as cell growth at 10 uM; conditions: read-out: Activity; how it was run: as §1
NCI-H460 = experiment: Cytotoxicity against human NCI-H460 cells assessed as cell growth at 10 uM; conditions: read-out: Activity; how it was run: as §1
NCI-H522 = experiment: Cytotoxicity against human NCI-H522 cells assessed as cell growth at 10 uM; conditions: read-out: Activity; how it was run: as §1
COLO 205 = experiment: Cytotoxicity against human COLO205 cells assessed as cell growth at 10 uM; conditions: read-out: Activity; how it was run: as §2
HCC 2998 = experiment: Cytotoxicity against human HCC2998 cells assessed as cell growth at 10 uM; conditions: read-out: Activity; how it was run: as §2
HCT-116 = experiment: Cytotoxicity against human HCT116 cells assessed as cell growth at 10 uM; conditions: read-out: Activity; how it was run: as §2
HCT-15 = experiment: Cytotoxicity against human HCT15 cells assessed as cell growth at 10 uM; conditions: read-out: Activity; how it was run: as §2
HT-29 = experiment: Cytotoxicity against human HT-29 cells assessed as cell growth at 10 uM; conditions: read-out: Activity; how it was run: as §2
KM12 = experiment: Cytotoxicity against human KM12 cells assessed as cell growth at 10 uM; conditions: read-out: Activity; how it was run: as §1
SW-620 = experiment: Cytotoxicity against human SW620 cells assessed as cell growth at 10 uM; conditions: read-out: Activity; how it was run: as §1
SF-268 = experiment: Cytotoxicity against human SF268 cells assessed as cell growth at 10 uM; conditions: read-out: Activity; how it was run: as §1
SF-295 = experiment: Cytotoxicity against human SF295 cells assessed as cell growth at 10 uM; conditions: read-out: Activity; how it was run: as §1

`COc1cc(C)cc(-c2nn(CC#N)cc2-c2ccnc(-c3ccc(C(C)=O)cc3)c2)c1` showed a growth at 10 µM (SF-539) of 81.9%, a growth at 10 µM (SNB-19) of 92.2% and a growth at 10 µM (SNB-75) of 46.4%. The growth at 10 µM (U-251) was 91.8%, the growth at 10 µM (LOX IMVI) was 78.1% and the growth at 10 µM (Malme-3M) was 139%. The growth at 10 µM (M14) was 103%, the growth at 10 µM (MDA-MB-435) was 70% and the growth at 10 µM (SK-MEL-2) was 89.1%. The growth at 10 µM (SK-MEL-28) was 75.4%, the growth at 10 µM (SK-MEL-5) was 39.7% and the growth at 10 µM (UACC-257) was 82.7%. The growth at 10 µM (UACC-62) was 64.6%, the growth at 10 µM (IGROV-1) was 101% and the growth at 10 µM (OVCAR-3) was 108%. The growth at 10 µM (OVCAR-4) was 58.6%, the growth at 10 µM (OVCAR-5) was 108% and the growth at 10 µM (OVCAR-8) was 80.6%. For the same compound, the growth at 10 µM (NCI/ADR-RES) was 73.8%, the growth at 10 µM (SK-OV-3) was 89% and the growth at 10 µM (786-0) was 93.9%. The growth at 10 µM (A498) was 93%, the growth at 10 µM (ACHN) was 73.8% and the growth at 10 µM (CAKI-1) was 87.2%. For the same compound, the growth at 10 µM (RXF 393) was 78.9%, the growth at 10 µM (SN12C) was 83.6% and the growth at 10 µM (TK-10) was 95.2%. For the same compound, the growth at 10 µM (UO-31) was 79.1%, the growth at 10 µM (PC-3) was 82.9% and the growth at 10 µM (DU-145) was 113%. The growth at 10 µM (MCF7) was 27.6%, the growth at 10 µM (MDA-MB-231) was 73.8% and the growth at 10 µM [1] was 83.8%. It also gave a growth at 10 µM (BT-549) of 93.5%, a growth at 10 µM (T47D) of 33.5% and a growth at 10 µM (MDA-MB-468) of 11.3%. It also gave an inhibition of growth at 10 µM [2] of 18.2%, a growth at 10 µM (CCRF-CEM) of 92.6% and a growth at 10 µM (HL-60(TB)) of 98.3%. The growth at 10 µM (K562) was 70.6%, the growth at 10 µM (MOLT-4) was 75.8% and the growth at 10 µM [3] was 82.9%. For the same compound, the growth at 10 µM (SR) was 78.4%, the growth at 10 µM (A549) was 67.1% and the growth at 10 µM (EKVX) was 104%. The growth at 10 µM (HOP-62) was 94.4%, the growth at 10 µM (HOP-92) was 81.7% and the growth at 10 µM (NCI-H226) was 78.3%. The growth at 10 µM (NCI-H23) was 78.9%, the growth at 10 µM (NCI-H322M) was 102% and the growth at 10 µM (NCI-H460) was 106%. For the same compound, the growth at 10 µM (NCI-H522) was 66.6%, the growth at 10 µM (COLO 205) was 66.8% and the growth at 10 µM (HCC 2998) was 76.8%. It also gave a growth at 10 µM (HCT-116) of 76.6%, a growth at 10 µM (HCT-15) of 68.7% and a growth at 10 µM (HT-29) of 79%. It also gave a growth at 10 µM (KM12) of 87.9%, a growth at 10 µM (SW-620) of 94.7% and a growth at 10 µM (SF-268) of 110%. It also gave a growth at 10 µM (SF-295) of 103%.
